Screening results from PubChem.
STAT1 act = STAT1 signaling activators, primary screen, cell-based, HTS, luciferase reporter; NIH 3T3 STAT1-luciferase reporter, IFN-gamma, luminescence; 100% = IFN-gamma alone, no compound; activation (% of control), % at 5.5 µM; actives 2.6% (n = 200,000); AID 932, 2007;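 active means activation above the screen-wide mean activation plus 3 SD, cut at about 130% in these data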
HSV replic up = enhancers of HSV replication in host cells, fold increase, host cell viability; AID 1956, 2009; actives 0.005% (n = 220,000); maximum fold increase; HSV replication augmentation in cells; in the data active means maximum fold increase above about 1.5; tested in PC3 cells
KCC2 mod = KCC2 cotransporter modulators, thallium flux, primary screen, cell-based, HEK293 KCC2, FluoZin-2 fluorescence, MLSMR. KCC2 cells, thallium flux FluoZin-2 fluorescence. actives 2.2% (n = 190,000). AID 1456, 2008. B-score of Tl+ flux slope (higher = more flux/activation; lower = inhibition) at 10 µM. Solute carrier family 12 member 5 (Homo sapiens), Q9H2X9;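 active means thallium flux slope and its plate-corrected score both differing from the plate sample mean at a set confidence after two filtering rounds, in either direction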;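 further: slope of fluorescence scaled to starting intensity during 10 to 20 s after thallium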
Target sequence (Q9H2X9 whole entry, looked up): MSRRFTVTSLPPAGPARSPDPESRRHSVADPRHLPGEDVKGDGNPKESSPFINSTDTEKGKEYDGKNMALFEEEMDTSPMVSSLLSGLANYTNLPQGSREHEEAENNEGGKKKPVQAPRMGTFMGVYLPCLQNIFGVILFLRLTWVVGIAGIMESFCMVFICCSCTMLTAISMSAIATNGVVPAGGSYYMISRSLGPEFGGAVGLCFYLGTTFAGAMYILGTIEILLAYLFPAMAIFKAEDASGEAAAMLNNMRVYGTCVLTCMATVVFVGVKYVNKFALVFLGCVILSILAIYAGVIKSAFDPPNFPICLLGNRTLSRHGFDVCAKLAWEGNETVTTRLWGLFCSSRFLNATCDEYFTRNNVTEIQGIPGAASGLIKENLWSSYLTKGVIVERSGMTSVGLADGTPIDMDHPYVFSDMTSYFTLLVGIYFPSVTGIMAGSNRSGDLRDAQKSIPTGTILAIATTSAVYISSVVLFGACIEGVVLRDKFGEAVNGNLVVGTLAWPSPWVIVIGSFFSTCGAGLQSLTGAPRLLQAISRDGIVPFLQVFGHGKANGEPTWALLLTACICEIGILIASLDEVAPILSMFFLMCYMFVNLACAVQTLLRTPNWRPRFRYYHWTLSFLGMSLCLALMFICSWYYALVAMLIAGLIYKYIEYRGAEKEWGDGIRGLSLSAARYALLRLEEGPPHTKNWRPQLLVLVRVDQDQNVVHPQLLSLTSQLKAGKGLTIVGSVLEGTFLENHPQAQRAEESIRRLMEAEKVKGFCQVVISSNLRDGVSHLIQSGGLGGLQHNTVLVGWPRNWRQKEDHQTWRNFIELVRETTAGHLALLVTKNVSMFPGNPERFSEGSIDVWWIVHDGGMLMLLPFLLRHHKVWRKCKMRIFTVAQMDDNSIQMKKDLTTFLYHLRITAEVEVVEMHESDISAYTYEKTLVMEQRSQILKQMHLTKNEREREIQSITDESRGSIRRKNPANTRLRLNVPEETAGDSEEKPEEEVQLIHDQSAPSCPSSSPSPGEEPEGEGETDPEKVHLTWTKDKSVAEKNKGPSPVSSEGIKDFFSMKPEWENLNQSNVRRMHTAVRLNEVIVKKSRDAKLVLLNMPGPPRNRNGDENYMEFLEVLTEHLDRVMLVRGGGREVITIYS
STAT1 inh = STAT1 signaling inhibitors, primary screen, cell-based, HTS, luciferase reporter; inhibition, % at 5.5 µM; AID 920, 2007; actives 0.35% (n = 200,000); NIH 3T3 STAT1-luciferase reporter, IFN-gamma, luminescence;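 active means inhibition above a set limit, the mean inhibition across all tested compounds plus 3 SD, cut at about 34% in these data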
STAT3 inh = IL-6 driven STAT3 reporter inhibitors, primary screen, U3A cells, luciferase, luminescence, MLSCN library. IL-6 STAT3-luciferase reporter; host cell line lacks STAT1. inhibition, % at 5.5 µM. actives 0.89% (n = 190,000). AID 862, 2007;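 active means inhibition above the mean inhibition across all screened compounds plus 3 SD, cut at about 44% in these data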
STAT3 activator = IL-6 driven STAT3 reporter potentiators, primary screen, U3A cells, luciferase, luminescence, MLSCN library; actives 0.91% (n = 190,000); activation (% of control), % at 5.6 µM; AID 871, 2007; IL-6 STAT3-luciferase reporter; 100% = signal with IL-6 EC80 alone;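 active means activation above the screen-wide mean of compound activation plus 3 SD, cut at about 130% in these data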
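Material: STAT3-luciferase reporter U3A cells. Controls: IL-6-treated wells, 100% activation. Read-out: % activation versus median of IL-6-stimulated wells. Probe or stimulus: IL-6 stimulus at 33 ng/mL final. Timing: compound 1 h, then IL-6 6 h at 37 °C. Signal: reporter luminescence signal.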
Each line names hits and unclear results; the compound was inactive in the other large screens. In the library only some 5.5% were active in any assay of this set; here they are far more common.

O=C(N/N=C/c1cccc(F)c1)c1ccc(Cl)cc1	STAT1 act 138
O=C(CCl)N=c1sccn1Cc1ccc(Cl)cc1Cl	STAT1 inh 90, STAT3 inh 60
O=C1S/C(=C\c2ccc(O)c([N+](=O)[O-])c2)C(=O)N1c1ccccc1Cl	KCC2 mod -3.46
O=C(O)CCCN=CC1=C(O)CNC1=O	none
Cc1ccc2c(c1)N=C(c1ccc(Cl)cc1)CO2	STAT1 act 148
COc1ccc(N/N=C(C)/C(=N/O)C(=O)Nc2ccccc2)cc1	none
O=C(NCc1ccc(-c2nc3ccccc3s2)cc1)c1ccc(Br)o1	STAT1 act 137.0
O=C(/C=C/Nc1cccc(C(F)(F)F)c1)c1ccco1	STAT1 act 133
CCOC(=O)c1c(C)[nH]c(C(=O)CSc2nccc(C)n2)c1C	STAT1 act 132
O=C(COc1ccc(F)cc1)c1ccc2c(c1)CCCC2	STAT1 act 137.4
CCC(Oc1ccccc1)C(=O)Nc1ccc(-c2nnc(-c3ccco3)o2)cc1 (stereo unspecified)	STAT1 act 133.4 (no result: KCC2 mod)
Fc1ccc(COc2cccc3cccnc23)cc1	STAT1 act 129
Cc1ccc(NC(=O)Nc2nnc(-c3ccccc3)o2)cc1	none
Cc1cccc(NC(=O)Cc2noc3ccccc23)c1	STAT1 act 140
Nc1ccccc1-c1n[nH]c(=S)s1	none
O=C(c1ccc(N2CCOCC2)cc1)c1cccs1	STAT1 act 141 (no result: KCC2 mod)
Cc1csc(SCc2nnc(-c3ccc(Cl)cc3)o2)n1	none
CCNS(=O)(=O)c1ccc2c(c1)NCC2	none
COc1cc(SC)ccc1C(=O)Nc1ccc(C)cc1	STAT1 act 146.3
CC1=NN(c2nc(-c3ccc(C)cc3)cs2)C(=O)C1N=Nc1ccccc1O (stereo unspecified)	HSV replic up inconclusive
C/C(=N\NC(=O)c1ccccc1F)c1ccc2c(c1)Nc1ccccc1S2	STAT1 act 132
O=[N+]([O-])c1cc(Cl)ccc1-c1nc(-c2ccccc2)no1	STAT1 act 187.9
Cc1nn(Cc2ccc(Cl)cc2)c(C)c1NC(=O)CCCn1nc([N+](=O)[O-])c(Cl)c1C	none
Nc1nc(-c2ccc3c(c2)CCCC3)cs1	STAT1 act 136
COc1ccc2c(c1)CCc1c-2nc2ccccc2c1N1CCOCC1	none (no result: STAT1 act, STAT1 inh, STAT3 inh, STAT3 activator)
CCCCOC(=O)Nc1nc2ccc(OC)cc2s1	none
O=C(NCc1ccccn1)C(=O)Nc1ccccc1	none
C/C(N)=C(/C#N)C(=O)CSc1nnc(Nc2ccccc2)s1	STAT1 act 147.8
O=C(O)c1ccc(Cl)c(S(=O)(=O)Nc2ccc3cn[nH]c3c2)c1	STAT3 activator 135.3
Cc1ccc(C2=NOC(C)(c3sc(-c4ccc(Cl)cc4)nc3C)C2)cc1 (stereo unspecified)	none (no result: STAT1 act, KCC2 mod, STAT1 inh, STAT3 inh, STAT3 activator)
CCOc1ccc(NC(=S)NC(=O)/C=C/c2ccc(C)cc2)c([N+](=O)[O-])c1	none (no result: HSV replic up)
CN(C)c1ccc(/C=C(\Cl)c2nc3ccccc3s2)cc1	STAT1 act 136
CCCSc1nsc(NC(=O)CC)n1	STAT1 act 130
Cn1c(-c2ccc3c(c2)OCO3)cnc1NCc1ccccc1Cl	STAT1 act 139.9
O=C(CN1CCCC1)Nc1ccc(Oc2ccc(NC(=O)CN3CCCC3)cc2)cc1	none (no result: KCC2 mod)
COc1cc([N+](=O)[O-])ccc1NC(=O)CSc1nccn1C	none
Cc1ccc(CNC(=O)c2ccc3c(c2)NC(=O)C(N2CCOCC2)S3)cc1 (stereo unspecified)	STAT3 activator 133
O=C1C2C3C=CC(C3)C2C(=O)N1c1ccc(-c2nc3ccccc3o2)cc1 (stereo unspecified)	STAT1 act 143 (no result: KCC2 mod)
C/C(=N\NC(N)=S)c1ccccc1	none (no result: STAT1 act, STAT1 inh, STAT3 inh, STAT3 activator)
COc1ccc(C2=Nn3c(nnc3-c3ccccc3)SC2)cc1OC	STAT3 activator 134
O=C(Nc1ccc2c(c1)CCC2)c1cnccn1	STAT1 act 143
CC1=NN(c2ccccc2)C(=O)/C1=C/c1cccs1	none
COc1cc(SC)ccc1C(=O)Nc1ncc(C)s1	STAT1 inh 89.7, STAT3 inh 100.5
CCOC(=O)C1=C(N)OC2=C(C(=O)CC(C)(C)C2)C1c1ccco1 (stereo unspecified)	none
O=C(/C=C/c1ccco1)Nc1nc(-c2ccccc2)cs1	STAT1 act 133
CCCCC(=O)Nc1cccc(-c2nnc(-c3ccccc3)o2)c1	none
Cn1c(=NC(=O)c2cccc([N+](=O)[O-])c2)sc2ccccc21	STAT1 act 170, STAT3 activator 136
Cc1cccc(/C(N)=N/OC(=O)COc2ccccc2Cl)c1	STAT1 act 135.2 (no result: HSV replic up)
COn1c(-c2ccccc2)nc2ccc(Cl)cc21	none
S=C(Nc1ccccc1)Nc1ccc2cn[nH]c2c1	none (no result: STAT1 act, STAT1 inh, STAT3 inh, STAT3 activator)
O=C(COc1ccc(Cl)cc1[N+](=O)[O-])N1CCCCCC1	none
N/C(=N\OC(=O)c1ccco1)c1ccc(Cl)cc1	STAT1 act 137.1
CCc1ccc(C(=O)Nc2cc(C)ccc2F)s1	STAT1 act 132
O=C(N/N=C/c1ccccn1)c1ccc([N+](=O)[O-])cc1	STAT1 act 133
COc1ccccc1NS(=O)(=O)c1cccc(C(=O)N/N=C/c2ccc(NC(C)=O)cc2)c1	none
CN(C(=O)COc1cc(=O)n(C)c2ccccc12)c1ccc(Br)cc1	none
COc1ccc(CN(C(=O)c2cccs2)C(C(=O)NC2CCCCC2)c2ccc3ncccc3c2)cc1 (stereo unspecified)	none (no result: HSV replic up)
O=C(NC(=S)Nn1cnc2c(cnn2-c2ccccc2)c1=O)c1ccc(Oc2ccccc2)cc1	KCC2 mod 18
CCOC(=O)c1ccc(NC(=O)Nc2ccccn2)cc1	STAT1 act 151
O=[N+]([O-])c1ccc2c(c1)ncn2-c1ccccc1	none
COc1ccc(Cl)c2c1[nH]c1nc(SCc3cccnc3)nnc12	none
Cc1ccc(NC(=S)N/N=C/c2ccc(Cl)c([N+](=O)[O-])c2)cc1	none
O=C(Cc1ncc(C(F)(F)F)cc1Cl)Nc1ccc(F)cc1	none (no result: KCC2 mod)
COC(=O)C1=C(C)NC(C)=C(C(=O)OC)C1c1ccccc1[N+](=O)[O-]	KCC2 mod 17
COC(=O)c1cc(COc2ccc3oc(C)c(C(=O)OC(C)C)c3c2)c(C)o1	none (no result: KCC2 mod)
CCCOc1ccc(OCC(=O)c2[nH]c(C)c(C(C)=O)c2C)cc1	none
Cc1ncoc1C(=O)Nc1ccc2c(c1)OCCO2	none (no result: KCC2 mod)
Cc1csc(NC(=O)CSc2nnc(-c3ccco3)n2C)n1	none
CC(C)(C)C(=O)Nc1ccc2oc(-c3cc(F)c(F)cc3Cl)nc2c1	STAT1 act 142
